Columns and labels:
[1] = test system: MCF7; assay: Inhibition of estrogen-stimulated MCF-7 cell proliferation; type: functional, cell-based; conditions: Homo sapiens
In short: (§1)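 MCF-7 breast tumor cells were stimulated to proliferate with 10⁻¹¹ M 17β-estradiol, with test compound added to measure inhibition of that proliferation. IC50 was derived from the inhibition.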

[2] = test system: Rattus norvegicus; assay: Percent decrease in serum cholesterol relative to OVX controls, at 1.0 mg/Kg compound dose; type: functional
In short: (§2)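 Ovariectomized rats were dosed daily for 4 days, and serum cholesterol was measured. Values are mean percent decrease relative to OVX controls ± SEM, n ≥ 5 per group, with significance at p ≤ 0.05. ED50 is the dose reducing serum cholesterol by 50% relative to OVX controls.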

[3] = test system: Rattus norvegicus; assay: Minimally effective dose(MED) (mg/kg body weight) at which a significant increase in EPO activity was observed in rats; type: functional; conditions: read-out: MED
In short: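 Uterine eosinophil peroxidase (EPO) activity was measured in the 4-day ovariectomized rat assay. […] Activity at the MED is given as Vmax ± standard error.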

[4] = organism: Rattus norvegicus; assay: Dose required to reduce serum cholesterol by 50% relative to ovariectomized (OVX) controls; type: functional; in short: as §2
[5] = biological target: T1, Estrogen receptor (Rattus norvegicus) (UniProt P06211+Q62986)
[6] = test system: Rattus norvegicus; assay: Percent decrease in serum cholesterol relative to OVX controls, at 0.01 mg/Kg compound dose; type: functional; in short: as §2
[7] = test system: MCF7; assay: Inhibition of estrogen-stimulated MCF-7 cell proliferation; not active; type: functional, cell-based, Homo sapiens; in short: as §1
[8] = biological target: T1, Estrogen receptor (Rattus norvegicus); assay: Minimally effective dose(MED) (mg/kg body weight) at which a statistically significant (p<= 0.05) increase in uterine weight/body weight was observed.; type: functional, organism-based
In short: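 A 4-day ovariectomized rat assay with daily dosing. Uterine weight/body weight was compared with OVX controls. The MED is the lowest dose (mg/kg) giving a significant increase (p ≤ 0.05). Activity at the MED is given as percent increase over OVX controls ± standard error.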

| Compound | IC50 [1] [nM] | Decrease [2] [%] | minimal effective dose [3] [mg/kg] | ED50 [4] [mg/kg] | MED [5] [mg/kg] | Decrease [6] [%] | IC50 [7] | MED [8] [mg/kg] |
| --- | --- | --- | --- | --- | --- | --- | --- | --- |
| COc1ccc2c(c1)OC(c1ccc(OCCN3CCCCC3)cc1)c1c-2sc2cc(OC)ccc12 (configuration not stated) | 100 | – | – | – | – | – | – | – |
| Oc1ccc2c(c1)OC(c1ccc(OCCN3CCOCC3)cc1)c1c-2sc2cc(O)ccc12 (configuration not stated) | 6 | 14.3 | 1 | > 10 | 1 | -48.7 | – | – |
| Oc1ccc2c(c1)OC(c1ccc(OCCN3CCCCC3)cc1)c1c-2oc2cc(O)ccc12 (configuration not stated) | 0.7 | – | > 10 | > 10 | > 10 | 17.4 | – | – |
| CCN(CC)CCOc1ccc(C2Oc3cc(O)ccc3-c3sc4cc(O)ccc4c32)cc1 (configuration not stated) | 8 | 38.7 | 0.1 | > 10 | 0.1 | 20.6 | – | – |
| O=C1CCCN1CCOc1ccc(C2Oc3cc(O)ccc3-c3sc4cc(O)ccc4c32)cc1 (configuration not stated) | 9 | 4.4 | > 3 | – | 3 | -15.2 | – | – |
| CN(C)CCOc1ccc(C2Oc3cc(O)ccc3-c3sc4cc(O)ccc4c32)cc1 (configuration not stated) | 2 | 54.7 | 0.1 | 0.5 | 0.1 | 40.1 | – | – |
| C#C[C@]1(O)CC[C@H]2[C@@H]3CCc4cc(O)ccc4[C@H]3CC[C@@]21C [ETHINYL ESTRADIOL] | – | – | 0.1 | 0.005 | – | 57.1 | Not Active | – |
| Oc1ccc2c(c1)OC(c1ccc(OCCN3CCCCC3)cc1)c1c-2sc2ccccc12 (configuration not stated) | 20 | 53.7 | > 10 | 0.5 | > 10 | 46.5 | – | – |
| Oc1ccc2c(c1)OC(c1ccc(OCCN3CCCCC3)cc1)c1c-2sc2cc(O)ccc12 (configuration not stated) | 0.2 | 47.6 | > 10 | 0.15 | > 10 | 62.2 | – | – |
| Oc1ccc2c3c(sc2c1)-c1ccccc1OC3c1ccc(OCCN2CCCCC2)cc1 (configuration not stated) | 6 | 51.5 | > 10 | 1 | > 10 | 25.4 | – | – |
| O=C(c1ccc(OCCN2CCCCC2)cc1)c1c(-c2ccc(O)cc2)sc2cc(O)ccc12 [RALOXIFENE] | […] | – | > 10 | […] | – | 44.9 | – | – |
| c1ccc2c(c1)OC(c1ccc(OCCN3CCCCC3)cc1)c1c-2sc2ccccc12 (configuration not stated) | 80 | – | > 10 | 0.7 | 0.1 | 39.8 | – | – |
| Oc1ccc2c(c1)OC(c1ccc(OCCN3CCCC3)cc1)c1c-2sc2cc(O)ccc12 (configuration not stated) | 0.6 | 68 | > 1 | 0.2 | 0.1 | 38.5 | – | – |
| CC/C(=C(\c1ccccc1)c1ccc(OCCN(C)C)cc1)c1ccccc1 [TAMOXIFEN] | – | 71.1 | 0.1 | 0.2 | – | 39.2 | – | – |
| Oc1ccc2c(c1)OC(c1ccc(OCCN3CCCCC3)cc1)c1c-2ccc2cc(O)ccc12 (configuration not stated) | 0.4 | 65.7 | > 10 | 0.02 | – | 57.2 | – | > 10 |

— ChEMBL document CHEMBL1131328 (J Med Chem, 1998)
